Assay results from different studies.
Protocols differ between the studies behind these lines.
Target: Protein kinase C iota type (PRKCI, Homo sapiens, UniProt P41743)
Sequence (P41743 1-596, as in one of the studies): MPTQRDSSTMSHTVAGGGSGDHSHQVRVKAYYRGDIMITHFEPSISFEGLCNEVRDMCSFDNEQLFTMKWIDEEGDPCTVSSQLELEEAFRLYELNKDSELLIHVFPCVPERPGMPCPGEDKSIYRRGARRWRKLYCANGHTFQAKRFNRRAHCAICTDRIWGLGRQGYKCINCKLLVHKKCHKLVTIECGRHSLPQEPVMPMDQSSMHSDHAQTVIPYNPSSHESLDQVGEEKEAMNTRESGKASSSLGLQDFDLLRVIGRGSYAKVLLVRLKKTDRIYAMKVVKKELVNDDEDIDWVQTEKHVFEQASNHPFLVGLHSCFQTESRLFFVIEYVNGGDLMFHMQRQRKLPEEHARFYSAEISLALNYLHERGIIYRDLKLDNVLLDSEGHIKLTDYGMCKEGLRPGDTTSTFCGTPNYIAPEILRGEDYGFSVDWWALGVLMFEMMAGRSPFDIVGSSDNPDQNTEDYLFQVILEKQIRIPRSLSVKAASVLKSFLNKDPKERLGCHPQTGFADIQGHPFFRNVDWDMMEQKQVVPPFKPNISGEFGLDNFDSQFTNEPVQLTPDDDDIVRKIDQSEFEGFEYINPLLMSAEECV

| SMILES | observed | method | concentration | remaining binding [%] |
| --- | --- | --- | --- | --- |
| COc1ccc2c(c1)O[C@@H](c1ccc(OC)c(OC)c1)C[C@H]2NC(=O)C1(c2ccc3c(c2)OC(F)(F)O3)CC1 | cell-free assay | competition with immobilised ligand | 1 µM | 92 |
| F[C@@H]1CCN(c2nccc(-c3cnn4ncccc34)n2)C1 | binding |  | 1 µM | 100 |
| O=C(NCCCN1CCOCC1)c1ccc(Nc2nccc(-c3cc4ccccc4s3)n2)cc1 | binding | competition with immobilised ligand | 1 µM | 87 |
| Cc1c(NC(=O)c2cc(C(N)=O)nc3cc(F)ccc23)c(C(F)(F)F)nn1Cc1ccc(C(C)(C)C)cc1 | cell-free assay | competition with immobilised ligand | 1 µM | 98 |
| O=C(Nc1c[nH]nc1C(=O)NC1CCNCC1)c1cc(F)cc(F)c1 | binding | competition with immobilised ligand | 1 µM | 84 |
| O=C(c1ccc(Nc2nccc(-c3cc4ccccc4s3)n2)cc1)N1CCC(N2CCCC2)CC1 | binding | competition with immobilised ligand | 1 µM | 54 |
| O=C1NC(c2ccccn2)Sc2ccccc21 (stereo not drawn) | cell-free assay | competition with immobilised ligand | 1 µM | 72 |
| c1cnn2ncc(-c3ccnc(N4CCC45COC5)n3)c2c1 | binding |  | 1 µM | 58 |
| CC(=O)N1CCC(c2ccc(C(=O)NC(=N)N)cc2C(F)(F)F)CC1 | cell-free assay | competition with immobilised ligand | 1 µM | 100 |
| C[C@@H]1CCN(c2nccc(-c3cnn4ncccc34)n2)C1 | binding |  | 1 µM | 64 |
| C=CC(=O)N1CCC(C(=O)NCC(=O)N2CCN(c3nc(-c4cnc(N)nc4C(F)F)nc(N4CCOCC4)n3)CC2)CC1 | binding | competition with immobilised ligand | 1 µM | 95 |
| CN([C@@H]1CCc2c(CC(=O)O)c3ccccc3n2C1)S(=O)(=O)c1ccc(F)cc1 | cell-free assay | competition with immobilised ligand | 1 µM | 100 |
| CN(CCCC(F)(F)F)c1nccc(-c2cnn3ncccc23)n1 | binding |  | 1 µM | 100 |
| O=C(O)[C@H]1[C@H](Cn2nnc3ccccc3c2=O)CC[C@@H]1C(=O)c1ccc(OCCC2CCOCC2)cc1 | cell-free assay | competition with immobilised ligand | 1 µM | 66 |
| Nc1ncc2c(n1)-c1c([nH]c3ccc(C#CC4CC4)cc13)CCCC2 | binding | competition with immobilised ligand | 1 µM | 89 |
| CNC(=O)[C@@H]1CC[C@@H](n2c(-c3ccc4cnccc4c3)nc3ccc(C(=O)NCc4cccc(C(N)=O)c4)cc32)C1 | binding | competition with immobilised ligand | 1 µM | 97 |
| COc1ncc2cc3ccccc3nc2c1C#N | cell-free assay | competition with immobilised ligand | 5 µM | 100 |
| CN(C)c1nccc(-c2cnc3ncccn23)n1 | binding |  | 1 µM | 72 |
| O=C(c1ccc(Nc2ncc(Cl)c(-c3ccc(Cl)s3)n2)cc1)N1CCC(N2CCCC2)CC1 | binding | competition with immobilised ligand | 1 µM | 98 |
| CC1CCCN1c1nccc(-c2cnn3ncccc23)n1 (stereo not drawn) | binding |  | 1 µM | 100 |
| CCN1CCN(Cc2ccc(C(=O)Nc3ccc(C)c(Oc4ccc5c(c4)CC(=O)N5)c3)cc2C(F)(F)F)CC1 | binding | competition with immobilised ligand | 1 µM | 100 |
